Active and inactive are the calls of the source. No cut-off for these calls is given here.
Key:
[1] = biological target: T1, Amine oxidase [flavin-containing] B (Homo sapiens, UniProt P27338); test: Inhibition of MAO-B (unknown origin)
T1 sequence (P27338 whole entry): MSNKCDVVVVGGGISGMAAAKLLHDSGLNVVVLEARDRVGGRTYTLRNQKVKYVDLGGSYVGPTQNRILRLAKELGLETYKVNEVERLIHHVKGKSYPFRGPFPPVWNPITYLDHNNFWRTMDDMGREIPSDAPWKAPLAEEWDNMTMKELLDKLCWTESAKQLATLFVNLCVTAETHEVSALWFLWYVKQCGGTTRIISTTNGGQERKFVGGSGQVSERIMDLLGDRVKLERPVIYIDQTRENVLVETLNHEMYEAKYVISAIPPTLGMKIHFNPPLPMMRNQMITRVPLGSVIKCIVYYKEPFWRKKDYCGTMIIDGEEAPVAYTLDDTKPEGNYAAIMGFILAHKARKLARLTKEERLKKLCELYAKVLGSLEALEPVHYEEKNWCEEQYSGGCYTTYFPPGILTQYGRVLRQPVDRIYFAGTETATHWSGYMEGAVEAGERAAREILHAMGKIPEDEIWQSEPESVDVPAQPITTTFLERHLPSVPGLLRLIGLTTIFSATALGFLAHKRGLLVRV

Cholinesterase [2] = biological target: T2, Cholinesterase (Homo sapiens, UniProt P06276); test: Inhibition of BuChE (unknown origin)
T2 sequence (P06276 whole entry): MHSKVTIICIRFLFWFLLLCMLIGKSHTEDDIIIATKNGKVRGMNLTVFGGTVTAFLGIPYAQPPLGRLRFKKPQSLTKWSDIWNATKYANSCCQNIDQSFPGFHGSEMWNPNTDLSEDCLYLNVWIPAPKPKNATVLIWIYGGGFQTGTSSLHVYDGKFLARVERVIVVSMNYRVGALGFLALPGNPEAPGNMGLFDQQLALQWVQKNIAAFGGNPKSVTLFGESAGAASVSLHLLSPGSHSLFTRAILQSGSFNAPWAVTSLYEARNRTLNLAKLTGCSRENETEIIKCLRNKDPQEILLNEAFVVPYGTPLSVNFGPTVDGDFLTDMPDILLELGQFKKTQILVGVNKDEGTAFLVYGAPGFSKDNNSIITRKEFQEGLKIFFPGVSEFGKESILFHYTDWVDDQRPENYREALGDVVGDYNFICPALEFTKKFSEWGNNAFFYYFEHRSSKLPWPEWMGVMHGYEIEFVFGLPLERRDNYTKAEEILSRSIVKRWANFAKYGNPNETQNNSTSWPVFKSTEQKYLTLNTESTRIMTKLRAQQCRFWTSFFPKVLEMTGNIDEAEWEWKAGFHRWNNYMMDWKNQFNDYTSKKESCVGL
Procedure, shortened: (§1)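 Ellman method as for AChE, using butyrylcholinesterase with BTCI as substrate. Enzyme and compound preincubated 30 min at 37 °C in a CO2 incubator, then DTNB and BTCI added; absorbance read at 417 nm. Screening at 20 μM as % inhibition; IC50 for compounds exceeding 50% inhibition at 20 μM. Triplicate.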

Acetylcholinesterase [3] = biological target: T3, Acetylcholinesterase (Homo sapiens, UniProt P22303); test: Inhibition of AChE (unknown origin)
T3 sequence (P22303 whole entry): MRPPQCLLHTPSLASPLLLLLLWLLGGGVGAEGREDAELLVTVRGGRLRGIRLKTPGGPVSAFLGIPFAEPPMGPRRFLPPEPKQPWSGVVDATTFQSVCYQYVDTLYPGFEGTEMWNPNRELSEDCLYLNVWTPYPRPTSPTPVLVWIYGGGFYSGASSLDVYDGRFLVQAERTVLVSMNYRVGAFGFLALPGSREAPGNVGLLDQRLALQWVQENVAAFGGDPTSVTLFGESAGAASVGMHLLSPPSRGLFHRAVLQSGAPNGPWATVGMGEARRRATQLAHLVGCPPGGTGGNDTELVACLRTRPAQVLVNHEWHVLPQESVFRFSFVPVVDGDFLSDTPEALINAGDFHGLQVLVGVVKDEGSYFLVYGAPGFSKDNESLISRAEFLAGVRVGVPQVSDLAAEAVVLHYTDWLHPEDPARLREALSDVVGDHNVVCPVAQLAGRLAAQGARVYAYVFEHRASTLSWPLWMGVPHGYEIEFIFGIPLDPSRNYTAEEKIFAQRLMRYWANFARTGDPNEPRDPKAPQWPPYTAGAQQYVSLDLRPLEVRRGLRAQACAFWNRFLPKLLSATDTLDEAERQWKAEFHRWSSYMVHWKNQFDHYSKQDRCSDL
Procedure, shortened: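 Recombinant AChE (0.5 U ml-1) preincubated with compound for 30 min at 37 °C in a CO2 incubator. DTNB and acetylthiocholine substrate (AChSI) then added, and absorbance read at 417 nm. Screening at 20 μM as % inhibition; IC50 determined for compounds giving over 50% inhibition at 20 μM. Run in triplicate.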

[4] = biological target: Amyloid-beta precursor protein (Homo sapiens) (UniProt P05067); test: Inhibition of self-induced amyloid beta (1 to 42 residues) (unknown origin) aggregation assessed as reduction in plaques formation measured after 72 hrs by FE-SEM analysis
Sequence of Amyloid-beta precursor protein (Homo sapiens) (P05067 whole entry, the tested form may be a part): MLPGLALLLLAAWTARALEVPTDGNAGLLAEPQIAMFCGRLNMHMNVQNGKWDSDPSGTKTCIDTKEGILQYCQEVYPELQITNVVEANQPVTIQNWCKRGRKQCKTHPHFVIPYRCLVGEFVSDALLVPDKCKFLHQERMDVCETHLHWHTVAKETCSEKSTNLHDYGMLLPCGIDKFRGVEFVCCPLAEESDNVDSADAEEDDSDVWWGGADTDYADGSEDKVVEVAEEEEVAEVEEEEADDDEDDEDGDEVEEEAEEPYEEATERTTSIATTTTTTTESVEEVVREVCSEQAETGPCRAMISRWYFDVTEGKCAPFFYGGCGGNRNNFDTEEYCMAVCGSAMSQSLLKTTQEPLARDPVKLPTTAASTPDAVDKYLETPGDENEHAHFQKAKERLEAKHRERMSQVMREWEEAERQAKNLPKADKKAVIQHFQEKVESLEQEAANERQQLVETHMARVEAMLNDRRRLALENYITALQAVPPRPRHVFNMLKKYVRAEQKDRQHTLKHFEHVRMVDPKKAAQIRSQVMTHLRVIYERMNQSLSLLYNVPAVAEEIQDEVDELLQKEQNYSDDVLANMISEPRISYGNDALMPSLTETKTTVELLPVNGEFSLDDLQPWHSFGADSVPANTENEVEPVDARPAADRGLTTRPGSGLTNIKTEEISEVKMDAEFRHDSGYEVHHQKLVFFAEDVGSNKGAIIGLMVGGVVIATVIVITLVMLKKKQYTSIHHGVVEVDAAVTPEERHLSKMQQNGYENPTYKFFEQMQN
Procedure, shortened: (§2)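 HFIP-pretreated Aβ1-42 incubated with or without inhibitor for 72 h; samples placed on carbon-coated copper grids, dried 1 h at 37 °C, imaged by FE-SEM. Glycine–NaOH buffer served as blank and Aβ alone as control.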

[5] = biological target: Amyloid-beta precursor protein (Homo sapiens) (UniProt P05067); test: Inhibition of self-induced amyloid beta (1 to 42 residues) (unknown origin) aggregation assessed as reduction in fibrils formation measured after 72 hrs by FE-SEM analysis; procedure, shortened: as §2
Cholinesterase [6] = biological target: T2, Cholinesterase; test: Inhibition of recombinant BuChE (unknown origin) using BTCI as substrate at 20 uM preincubated for 30 mins followed by substrate addition by TECAN multiplate reader analysis relative to control; procedure, shortened: as §1
[7] = biological target: T1, Amine oxidase [flavin-containing] B; test: Inhibition of recombinant MAO-B (unknown origin) at 20 uM preincubated for 30 mins followed substrate addition by Amplex Red reagent based fluorescence analysis relative to control
Procedure, shortened: (§3)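 Recombinant MAO enzyme preincubated with compound 30 min at 37 °C; substrate, HRP and Amplex Red working solution then added; H2O2 formation read at 37 °C by fluorescence, ex 545/em 590 nm. Screening at 20 μM as % inhibition versus control; IC50 only for compounds above 50% inhibition at 20 μM; triplicate (n = 3).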

[8] = biological target: T4, Amine oxidase [flavin-containing] A (Homo sapiens, UniProt P21397); test: Inhibition of recombinant MAO-A (unknown origin) at 20 uM preincubated for 30 mins followed substrate addition by Amplex Red reagent based fluorescence analysis relative to control; procedure, shortened: as §3
T4 sequence (P21397 whole entry): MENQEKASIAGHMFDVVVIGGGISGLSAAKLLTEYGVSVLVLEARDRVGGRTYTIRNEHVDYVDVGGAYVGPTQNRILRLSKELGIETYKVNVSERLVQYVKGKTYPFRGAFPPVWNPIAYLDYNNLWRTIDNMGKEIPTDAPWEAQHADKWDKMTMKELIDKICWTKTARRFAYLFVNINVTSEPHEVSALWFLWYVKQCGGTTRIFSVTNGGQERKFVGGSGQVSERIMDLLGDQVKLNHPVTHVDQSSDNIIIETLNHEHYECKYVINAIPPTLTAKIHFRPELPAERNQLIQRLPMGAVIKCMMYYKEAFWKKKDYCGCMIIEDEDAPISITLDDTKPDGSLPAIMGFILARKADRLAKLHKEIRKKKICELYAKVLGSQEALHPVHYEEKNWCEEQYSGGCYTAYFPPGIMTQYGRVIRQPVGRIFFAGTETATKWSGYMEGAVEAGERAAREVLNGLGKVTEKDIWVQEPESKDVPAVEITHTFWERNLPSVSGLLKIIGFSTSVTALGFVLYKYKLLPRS

Cholinesterase [9] = biological target: T2, Cholinesterase; test: Inhibition of recombinant BuChE (unknown origin) using BTCI as substrate preincubated for 30 mins followed by substrate addition by TECAN multiplate reader analysis; procedure, shortened: as §1
[10] = biological target: Amyloid-beta precursor protein (Homo sapiens) (UniProt P05067); test: Inhibition of self-induced amyloid beta (1 to 42 residues) (unknown origin) aggregation at 20 uM incubated at 24 hrs by fluorimetry-based thioflavin T assay
Procedure, shortened: (§4)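 Aβ1-42 pretreated with HFIP (1 mg mL−1) and dried, then incubated with compound (20 μM) at 37 °C for 24 h; an aliquot transferred and incubated further to 48 h. Glycine–NaOH buffer pH 8.0 with 5 μM ThT added; fluorescence read at 440–485 nm. % inhibition calculated against the Aβ-only control taken as 0%.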

[11] = biological target: Amyloid-beta precursor protein (Homo sapiens) (UniProt P05067); test: Inhibition of self-induced amyloid beta (1 to 42 residues) (unknown origin) aggregation at 20 uM incubated at 48 hrs by fluorimetry-based thioflavin T assay; procedure, shortened: as §4
SH-SY5Y [12] = test: Inhibition of ROS production in human SH-SY5Y cells assessed as intracellular ROS level at 5 uM incubated for 24 hrs by DCF-DA staining based fluorescence analysis relative to control; assay type: functional
Procedure, shortened: (§5)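 Cultured SH-SY5Y cells exposed to compound (1, 5, 25 μM) for 24 h; intracellular ROS detected with DCF-DA, which is converted to fluorescent 2,7-DCF, read at ex 478/em 518 nm. Inhibition is expressed relative to control. Mean ± SD of triplicate or more independent experiments.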

SH-SY5Y [13] = test: Cytotoxicity against human SH-SY5Y cells assessed as cell viability at 5 uM by MTT assay relative to control; assay type: functional; conditions: read-out: Activity
Procedure, shortened: (§6)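 SH-SY5Y cells (DMEM/F-12 with 10% FBS, 1% horse serum, 1% penicillin) preincubated 24 h with compound at 1, 5 or 25 μM; MTT converted to formazan, solubilised in DMSO, absorbance read at 595 nm; viability expressed as percentage of untreated control.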

[14] = biological target: T1, Amine oxidase [flavin-containing] B; test: Reversible inhibition of MAO-B (unknown origin) assessed as residual activity at 100 times IC50 incubated for 30 mins by dilution method relative to control; conditions: 0.5 h
[15] = biological target: T1, Amine oxidase [flavin-containing] B; test: Reversible inhibition of MAO-B (unknown origin) assessed as residual activity at 0.1 times IC50 incubated for 30 mins by dilution method relative to control; conditions: 0.5 h
SH-SY5Y [16] = test: Neuroprotective activity against 6-OHDA-induced cytotoxicity in human SH-SY5Y cells assessed as cell viability at 25 uM incubated for 24 hrs followed by exposure to 6-OHDA by MTT assay relative to control; assay type: functional; conditions: read-out: Activity
Procedure, shortened: (§7)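 SH-SY5Y cells treated with compound (1, 5, 25 μM) and challenged with 6-OHDA; cultured 24 h at 37 °C under humidified 5% CO2. Viability measured by MTT as formazan absorbance at 594 nm and expressed relative to control.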

SH-SY5Y [17] = test: Inhibition of ROS production in human SH-SY5Y cells assessed as intracellular ROS level at 25 uM incubated for 24 hrs by DCF-DA staining based fluorescence analysis relative to control; assay type: functional; procedure, shortened: as §5
Acetylcholinesterase [18] = biological target: T3, Acetylcholinesterase; test: Reversible inhibition of AChE (unknown origin) assessed as residual activity at 100 times IC50 incubated for 30 mins by dilution method relative to control
Procedure, shortened: (§8)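 Samples then diluted 100-fold with substrate, giving final inhibitor levels of 0.1× and 1× IC50. Recovered activity measured relative to control; triplicate.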

[19] = biological target: T1, Amine oxidase [flavin-containing] B; test: Reversible inhibition of MAO-B (unknown origin) assessed as residual activity at 1 times IC50 incubated for 30 mins by dilution method relative to control; conditions: 0.5 h
Acetylcholinesterase [20] = biological target: T3, Acetylcholinesterase; test: Reversible inhibition of AChE (unknown origin) assessed as residual activity at 10 times IC50 incubated for 30 mins by dilution method relative to control; procedure, shortened: as §8
SH-SY5Y [21] = test: Cytotoxicity against human SH-SY5Y cells assessed as cell viability at 25 uM by MTT assay relative to control; assay type: functional; conditions: read-out: Activity; procedure, shortened: as §6
SH-SY5Y [22] = test: Cytotoxicity against human SH-SY5Y cells assessed as cell viability at 1 uM by MTT assay relative to control; assay type: functional; conditions: read-out: Activity; procedure, shortened: as §6
Acetylcholinesterase [23] = biological target: T3, Acetylcholinesterase; test: Reversible inhibition of AChE (unknown origin) assessed as residual activity at 1 times IC50 incubated for 30 mins by dilution method relative to control; procedure, shortened: as §8
Acetylcholinesterase [24] = biological target: T3, Acetylcholinesterase; test: Reversible inhibition of AChE (unknown origin) assessed as residual activity at 0.1 times IC50 incubated for 30 mins by dilution method relative to control; procedure, shortened: as §8
SH-SY5Y [25] = test: Neuroprotective activity against 6-OHDA-induced cytotoxicity in human SH-SY5Y cells assessed as cell viability at 1 uM incubated for 24 hrs followed by exposure to 6-OHDA by MTT assay relative to control; assay type: functional; conditions: read-out: Activity; procedure, shortened: as §7
[26] = biological target: T1, Amine oxidase [flavin-containing] B; test: Reversible inhibition of MAO-B (unknown origin) assessed as residual activity at 10 times IC50 incubated for 30 mins by dilution method relative to control; conditions: 0.5 h
[27] = biological target: T1, Amine oxidase [flavin-containing] B; test: Inhibition of recombinant MAO-B (unknown origin) preincubated for 30 mins followed substrate addition by Amplex Red reagent based fluorescence analysis
SH-SY5Y [28] = test: Cytotoxicity against human SH-SY5Y cells assessed as reduction in cell viability at 1 to 25 uM by MTT assay; assay type: functional, cell-based; conditions: dose 1-25 µM; procedure, shortened: as §6
SH-SY5Y [29] = test: Neuroprotective activity against 6-OHDA-induced cytotoxicity in human SH-SY5Y cells assessed as cell viability at 5 uM incubated for 24 hrs followed by exposure to 6-OHDA by MTT assay relative to control; assay type: functional; conditions: read-out: Activity; procedure, shortened: as §7
SH-SY5Y [30] = test: Inhibition of ROS production in human SH-SY5Y cells assessed as intracellular ROS level at 1 uM incubated for 24 hrs by DCF-DA staining based fluorescence analysis relative to control; assay type: functional; procedure, shortened: as §5

Compound	inhibition (Cholinesterase [6])	inhibition at 20 µM [7]	inhibition at 20 µM [8]	inhibition [10]	inhibition [11]	also measured
O=C(NCCC1CCN(Cc2ccccc2)CC1)c1coc2cc(OCc3ccccc3)ccc2c1=O	–	–	–	–	–	IC50 [1]: 0.272 µM; IC50 (Cholinesterase [2]): 5.24 µM; IC50 (Acetylcholinesterase [3]): 0.37 µM
Oc1ccc(/C=C/c2cc(O)cc(O)c2)cc1	–	–	–	–	–	inhibition [4]: Active; inhibition [5]: Active
C#CCCCOc1c(CN2CCCCC2)cc(-c2cc(=O)c3ccccc3o2)cc1OC	21.6%	15.6%	0.75%	–	–	–
C#CCCOc1c(CN2CCN(c3ccccc3)CC2)cc(-c2cc(=O)c3ccccc3o2)cc1OC	1.63%	35.4%	9.14%	–	–	–
C#CCCCOc1c(CN2CCc3ccccc3C2)cc(-c2cc(=O)c3ccccc3o2)cc1OC	51.5%	19.8%	11.3%	–	–	IC50 (Cholinesterase [9]): 18.9 µM
C#CCCCOc1c(CN2CCOCC2)cc(-c2cc(=O)c3ccccc3o2)cc1CN1CCOCC1	1%	18.1%	–	23.9%	26.9%	–
C#CCCCOc1c(CN2CCN(c3ccccc3)CC2)cc(-c2cc(=O)c3ccccc3o2)cc1OC	1.69%	13.1%	2.6%	–	–	–
C#CCOc1c(CN2CCCCC2)cc(-c2cc(=O)c3ccccc3o2)cc1OC	89.9%	50.8%	–	22.4%	28.5%	inhibition at 5 µM (SH-SY5Y [12]): 51%; viability at 5 µM (SH-SY5Y [13]): 94.4%; Activity [14]: 14%; Activity [15]: 76.3%; viability at 25 µM (SH-SY5Y [16]): 46.9%; IC50 (Cholinesterase [9]): 1.95 µM; inhibition at 25 µM (SH-SY5Y [17]): 47%; Activity (Acetylcholinesterase [18]): 25.3%; Activity [19]: 58.9%; Activity (Acetylcholinesterase [20]): 33.1%; viability at 25 µM (SH-SY5Y [21]): 91.9%; viability at 1 µM (SH-SY5Y [22]): 97.1%; Activity (Acetylcholinesterase [23]): 47.2%; Activity (Acetylcholinesterase [24]): 71.3%; viability at 1 µM (SH-SY5Y [25]): 51.9%; Activity [26]: 32.6%; IC50 [27]: 19.6 µM; Activity (SH-SY5Y [28]): Not toxic; viability at 5 µM (SH-SY5Y [29]): 49.4%; inhibition at 1 µM (SH-SY5Y [30]): 82.8%
C#CCOc1c(CN2CCOCC2)cc(-c2cc(=O)c3ccccc3o2)cc1OC	1.17%	15.1%	–	36.1%	40.4%	–
C#CCCCOc1c(CN2CCOCC2)cc(-c2cc(=O)c3ccccc3o2)cc1OC	3.35%	18.8%	–	–	–	–

Source: ChEMBL document CHEMBL6134795, “Mannich reaction mediated derivatization of chromones and their biological evaluations as putative multipotent ligands for the treatment of Alzheimer's disease” (RSC Med Chem, 2024)
